Rows were chosen to be rich in hits. Some 2.1% of all compounds tested hit in one or more screens of this group.
p97 ATPase inh: inhibitors of human p97 ATPase | recombinant p97 ATPase, Kinase-Glo ATP luminescence, 3 h | P55072 | inhibition, % at 8 µM | AID 1481 | 220,000 tested, 0.42% active; in the data active = inhibition above about 15%;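 also: 0% = DMSO vehicle and 100% = wells lacking enzyme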
Runt-SMMHC FRET: blocks binding of human RUNX1 Runt domain to CBFb-SMMHC | 220,000 tested, 0.74% active | Cerulean-Runt/Venus-CBFb-SMMHC FRET ratio 530/480, 1 h | AID 1434 | Q01196+Q13951 | inhibition, % at 20 µM;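 active = mean inhibition across duplicate retests at 20 µM reaching about 50%, limit read from the data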;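 also: 0% = DMSO wells and 100% = wells with excess untagged CBFb-SMMHC; inhibitors lower the FRET ratio by blocking Runt binding to CBFb-SMMHC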
Target sequence (Q01196 whole entry, looked up, the tested form may be a part): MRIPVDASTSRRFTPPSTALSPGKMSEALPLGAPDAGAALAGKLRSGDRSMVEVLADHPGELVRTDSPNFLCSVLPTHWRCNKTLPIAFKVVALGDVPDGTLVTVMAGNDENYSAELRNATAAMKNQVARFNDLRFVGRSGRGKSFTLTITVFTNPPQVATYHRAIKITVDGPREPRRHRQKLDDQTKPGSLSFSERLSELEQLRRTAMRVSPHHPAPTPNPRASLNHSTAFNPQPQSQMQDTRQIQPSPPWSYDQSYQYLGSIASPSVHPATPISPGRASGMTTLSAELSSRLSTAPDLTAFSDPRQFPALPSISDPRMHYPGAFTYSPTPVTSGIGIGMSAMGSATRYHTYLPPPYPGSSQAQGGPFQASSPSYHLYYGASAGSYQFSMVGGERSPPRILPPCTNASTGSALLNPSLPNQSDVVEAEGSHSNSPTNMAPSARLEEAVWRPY
Target sequence (Q13951 whole entry, looked up, the tested form may be a part): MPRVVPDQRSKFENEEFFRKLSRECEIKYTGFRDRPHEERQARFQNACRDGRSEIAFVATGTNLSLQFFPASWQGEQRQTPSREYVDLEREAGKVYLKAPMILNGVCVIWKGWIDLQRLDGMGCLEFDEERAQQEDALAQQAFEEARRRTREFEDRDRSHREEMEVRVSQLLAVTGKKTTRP
Hck-Nef inh: human Hck-Nef kinase inhibition; inhibition, % at 20 µM; Recombinant Hck-YEEI plus Nef, Z-Lyte FRET kinase assay; 220,000 tested, 0.68% active; P08631;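 active = Hck-Nef kinase inhibition above about 50%, limit read from the data; inactive = inhibition below that limit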;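 also: 0% = DMSO with Hck plus Nef and 100% = Hck alone without Nef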
RanGTP-Impb inh: disruptors of Ran-importin-beta complex formation – biochemical, FRET, CFP-Ran, YFP-importin-beta, homogeneous, primary screen | cell-free CFP-Ran/YFP-importin-beta FRET ratio | inhibition, % (no concentration beside the values) | 300,000 tested, 1.1% active | AID 2216;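 active = more than half of the replicate wells show a fall in the fluorescence ratio signal beyond about 16%, limit read from the data, passing the limit was not always enough; inconclusive = exactly half of the replicate wells pass the set limit; inactive = fewer than half of replicates pass the limit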;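 also: 0% = DMSO wells and 100% = Ran loaded with GDP instead of GTP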
Tb hexokinase: T. brucei hexokinase 1 inhibition; inhibition, % at 10 µM; recombinant TbHK1, G6PDH-coupled NADH A340; 220,000 tested, 0.11% active; AID 1430;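 active = inhibition of 50% or more in the single-dose primary screen; inactive = inhibition below 50%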
Runt-CBFb FRET: blocks binding of human RUNX1 Runt domain to CBFb; Q01196+Q13951; Cerulean-Runt/Venus-CBFb FRET ratio 530/480, 1 h; inhibition, % at 20 µM; 220,000 tested, 0.46% active; AID 1496;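 active = inhibition over about 50% at 20 µM in the single-dose screen, limit read from the data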;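 also: 0% = DMSO wells and 100% = excess unlabeled CBFb competitor control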
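Measured by: fluorescence energy transfer, 422 nm excitation, 530/480 nm emission; test system: Cerulean-tagged RUNX1 Runt domain (FRET donor) fusion protein; buffer or medium: Tris pH 7.5 buffer with BSA; compound: one dose, 20 µM compound, 1% DMSO; times: two 1 h room-temperature incubations shielded from light; benchmarks: unlabeled CBFb 5 µM, positive control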
p97 inh conf: confirmation of human p97 ATPase inhibitors; shares compounds with p97 ATPase inh; recombinant p97 ATPase, Kinase-Glo ATP luminescence; inhibition, % at 8 µM; 760 tested, 44% active;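 active = percent inhibition of p97 ATPase above a set limit, the primary screen's mean plus 3 SD, cut at about 15% in these data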;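 also: 0% = DMSO wells and 100% = wells lacking p97 protein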
The depositor's hits bear a star; ? = inconclusive; . = not tested or not shown; ! = a repeat was not active.

SMILES	p97 ATPase inh	Runt-SMMHC FRET	Hck-Nef inh	RanGTP-Impb inh	Tb hexokinase	Runt-CBFb FRET	p97 inh conf
CCOC(=O)Cc1csc(NC(=O)COc2ccc(C)cc2)n1	0.1	1.7	19.0	-1.8	-0.6	0.6	.
Nc1c(N2CCCC2)cc(Cl)c2nonc12	31.7*	-19.7	8.9	-3.6	0.1	-7.9	19.9*
O=[N+]([O-])c1cccc(C2CC(c3ccccc3)=NN2c2ccccc2)c1 (configuration not stated)	.	.	.	0.3	.	.	.
CC(=O)Nc1cccc(NC(=O)C(C)N2c3cccc4cccc(c34)S2(=O)=O)c1 (configuration not stated)	.	.	.	-2.2	.	.	.
COc1cccc(-n2c(SCc3cc(=O)oc4cc(O)c(O)cc34)nc3ccccc3c2=O)c1	39.8*	.	74.1*	0.7	28.7	67.3*	39.8*
COc1ccccc1CNC(=O)c1nccnc1CO	.	.	.	-1.5	.	.	.
CCOc1ccc(-c2csc(NC(=O)CSC3=NC(=O)CN3C(C)=O)n2)c2ccccc12	1.6	0.1	1.3	?	-2.6	-5.8	.
CCOC(=O)c1c(NC(=S)N2CCN(C)CC2)sc2c1CCN(C(=O)OCC)C2	-2.9	2.1	9.6	1.9	-23.5	7.3	.
CCOC(=O)c1c(S(=O)(=O)NCC(=O)N2CCN(c3ccc(OC)cc3)CC2)c(C)n(C)c1C	.	.	.	4.1	.	.	.
COc1c(O)cc2c(c1O)[C@@H]1O[C@H](CO)[C@@H](O)[C@H](O)C1OC2=O (some centres not stated)	.	.	.	-0.1	.	.	.
CSc1nc(NCc2ccco2)c2sc3nc(C(C)C)c4c(c3c2n1)CC(C)(C)OC4	-3.0	-9.3	0.0	3.0	-29.1	-7.0	.
Nc1c(C=C2C=CC(=O)C=C2)c(=O)nc2sc(CC(=O)N3CCOCC3)nn12	.	.	.	6.9	.	.	.
O=[N+]([O-])c1c(-c2cn[nH]c2)n[nH]c1-c1cn[nH]c1	25.4*	1.3	46.0	-1.4	-14.3	-0.1	36.4*
Nn1c(SCC(=O)Nc2ccc(OC(F)F)cc2)nnc1-c1ccco1	.	.	.	1.1	.	.	.
N#Cc1c(-c2ccco2)cc(-c2ccccc2)[nH]c1=O	22.4*	-75.8	42.0	-2.8	-21.0	-202.8	12.1
Cc1ccc(SC/C(O)=C(\C#N)c2nc3ccccc3s2)cc1	20.8*	-1.9	6.0	-5.9	-55.0	2.5	39.4*
COc1ccc(N(CC(=O)NC2CC3CCC2C3)S(=O)(=O)c2ccc(C)c([N+](=O)[O-])c2)cc1 (configuration not stated)	.	.	.	-3.8	.	.	.
Cc1ccc(C(=O)NCCNS(C)(=O)=O)cc1	0.7	-0.3	10.8	0.8	-0.7	-0.2	.
CC1(c2nnc(Cc3ccccc3)o2)CC(c2ccc(OC(F)(F)F)cc2)=NO1 (configuration not stated)	.	.	.	-2.1	.	.	.
CC(=O)NS(=O)(=O)c1ccc(NC(=O)c2cc3c(=O)n4ccccc4nc3s2)cc1	16.8*	48.8	1.9	1.8	-31.5	24.7	6.8
Cc1ccc(-c2cc(C(=O)NCC3CCCO3)c3ccccc3n2)cc1C (configuration not stated)	2.5	2.3	17.7	-1.7	-10.8	-5.6	.
NC(N)=Nc1cc2ccccc2c2ccccc12	14.9*	0.1	-21.3	0.6	2.9	2.3	10.0
Cc1ccc(C(=O)O)cc1-c1ccc(C=C2C(=O)c3ccccc3C2=O)o1	9.0	-17.2	39.3	-1.4	2.3	12.4	.
Cc1nnsc1Sc1cccc(C(F)(F)F)c1	15.6*	2.3	1.1	?	2.6	0.7	0.8
Cc1ccc(S(C)(=O)=O)cc1C(=O)NC(C)C1CC2CCC1C2 (configuration not stated)	.	.	.	-3.5	.	.	.
SMILES	p97 ATPase inh	Runt-SMMHC FRET	Hck-Nef inh	RanGTP-Impb inh	Tb hexokinase	Runt-CBFb FRET	p97 inh conf
CC(=O)OCC(=O)C1=CCC2C3CCC4=CC(=O)C=CC4(C)C3(F)C(OC(C)=O)CC12C (configuration not stated)	14.8*	.	16.8	-2.4	34.1	.	7.0
N#Cc1c(-c2cccs2)cc(-c2cccs2)[nH]c1=O	16.1*	80.2*	109.1*	44.7*	-18.4	86.3*	15.3*
O=C(NNC(=O)c1cc2cc(Br)ccc2oc1=O)c1ccc(O)cc1O	18.6*	-18.9	35.5	-2.5	-1.9	-7.5	24.4*
Nc1ccc(N2CCCCC2)c2nonc12	44.2*	-2.4	23.6	-3.5	-4.6	1.1	10.4
CCOc1cc(/C=C2\C(=O)N(CCC#N)N=C2C)ccc1OCC(N)=O	17.2*	-4.1	27.9	-0.9	-3.5	-0.7	6.0
CC(C)c1nc2sc3c(=S)nc[nH]c3c2c2c1CCC2	42.2*	0.5	20.5	0.3	-8.8	0.3	41.4*
Cc1cc(/C=C(/C#N)c2nc3ccccc3[nH]2)c(C)n1-c1cc(C(=O)O)cc(C(=O)O)c1	16.8*	-18.5	37.6	.	-21.6	2.4	14.2
COc1ccc(NC2=C(Cl)C(=O)N(c3ccccc3)C2=O)c(OC)c1	24.8*	-4.4	-3.0	-0.4	1.4	-1.2	7.1
O=C(CN1C(=O)/C(=C2\SC(=S)N(C3CCS(=O)(=O)C3)C2=O)c2ccccc21)Nc1ccc(F)cc1 (configuration not stated)	3.9	-0.2	48.0	-2.7	11.8	13.4	.
C=CCc1ccccc1OCC(O)CN1CCN(Cc2ccc3c(c2)OCO3)CC1 (configuration not stated)	15.7*!	-0.1	9.6	-1.2	10.8	-2.5	0.9
C=CCN(CC=C)C(=O)C1CCN(S(=O)(=O)c2ccc(N3CCCC3=O)cc2)CC1	.	.	.	4.7	.	.	.
O=C(C1CCOCC1)N1CCCC(N2CCN(c3cccc(C(F)(F)F)c3)CC2)C1 (configuration not stated)	.	.	.	1.8	.	.	.
Cc1ccc(-c2nn(C(C)(C)C)c3ncnc(NS(=O)(=O)c4ccc([N+](=O)[O-])cc4)c23)cc1	5.6	-4.7	46.2	4.4	-0.1	-1.5	.
CCN1C(=O)[C@H]2[C@@H](c3ccc(-c4ccccc4)cc3)N[C@@](CC(C)C)(C(=O)OC)[C@H]2C1=O	.	.	.	11.4	.	.	.
C/C(N)=C(/C#N)C(=O)COC(=O)c1cc(-c2ccc(Br)cc2)nc2ccccc12	0.2	-3.6	2.0	-4.0	-16.3	-2.6	.
CCOc1ccccc1C(=O)Nc1cc(Cl)ccc1O	17.6*	3.4	6.4	-2.1	5.1	-1.9	23.2*
CC1=NN(c2ccc(Cl)cc2)C(=O)C1C(c1cccc(O)c1)c1c(C)[nH]n(-c2ccc(Cl)cc2)c1=O (configuration not stated)	17.1*	1.3	1.2	0.5	-7.2	8.5	8.3
C=CCOc1ccc(C(=O)Nc2ncn[nH]2)cc1	.	.	.	-2.3	.	.	.
COc1ccc(-c2nc(CCl)cs2)cc1OC	-0.5	-1.8	1.3	3.2	-8.6	-1.0	.
O=C(Oc1cccc(Nc2ncnc3ccccc23)c1)c1ccccc1Cl	15.8*	5.3	31.4	-5.5	-6.1	-1.7	24.9*
CCC(=O)Nc1cccc(C2=NOC3(C2)C[C@@H](C(N)=O)N(C(=O)CC(c2ccccc2)c2ccccc2)C3)c1 (some centres not stated)	.	-4.3	27.4	-3.5	-4.1	2.1	.
COc1cc(/C=C2\C(=O)N(CCC#N)N=C2C)ccc1OCC(=O)Nc1ccccc1	28.5*	-3.7	4.2	1.9	34.2	1.9	3.9
CC(C)(C)c1cc(=O)n(-c2ccccc2)[nH]1	34.4*	-4.2	5.2	.	7.6	1.5	7.3
S=C1NC2=C(CCC/C2=C\c2ccc(Cl)cc2)C(c2ccc(Cl)cc2)N1 (configuration not stated)	18.0*	0.1	-22.7	4.0	-21.9	9.5	7.5
